BAP1 block = blocks human BAP1 ubiquitin-AMC hydrolysis | Q92560 | recombinant BAP1, Ub-AMC hydrolysis fluorescence kinetic; hits give low values | calls only at 20 µM | actives 0.48% (n = 72,000);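 active = activity remaining at or below 50% of control, provided the compound also passes the data quality filters; inactive = the rest, including low values that fail the filters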;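 also: 100% = DMSO wells rate and 0% = substrate alone blank rate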
Hsp90 inh = displaces geldanamycin probe from tumor Hsp90 | P07900 | NCI-N417 lysate Hsp90, Cy3B-geldanamycin FP displacement | inhibition, % at 30 µM | actives 0.35% (n = 64,000) | AID 429;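 active = inhibition above 50%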;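 also: 0% = tracer plus lysate wells and 100% = tracer alone without lysate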
DUSP1 inh = blocks human MKP-1 phosphatase activity. recombinant MKP-1, OMFP hydrolysis fluorescence. actives 0.15% (n = 65,000). AID 374. inhibition, %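 (compounds tested at a single concentration somewhere between 10 and 100 µM)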. P28562;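 active = inhibition above about 50%, limit read from the data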;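 also: 0% = DMSO max control wells and 100% = wells with enzyme stopped by NaOH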
Ec RNAP inh = inhibitors of Escherichia coli RNA polymerase. P0A8V2. E. coli RNA polymerase, fluorescence transcription assay. inhibition, %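 (tested at 10 µM)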. actives 0.2% (n = 62,000); in the data active = inhibition above about 20%;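 also: 0% = enzyme without compound and 100% = no enzyme blank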
Target sequence (P0A8V2 whole entry, looked up): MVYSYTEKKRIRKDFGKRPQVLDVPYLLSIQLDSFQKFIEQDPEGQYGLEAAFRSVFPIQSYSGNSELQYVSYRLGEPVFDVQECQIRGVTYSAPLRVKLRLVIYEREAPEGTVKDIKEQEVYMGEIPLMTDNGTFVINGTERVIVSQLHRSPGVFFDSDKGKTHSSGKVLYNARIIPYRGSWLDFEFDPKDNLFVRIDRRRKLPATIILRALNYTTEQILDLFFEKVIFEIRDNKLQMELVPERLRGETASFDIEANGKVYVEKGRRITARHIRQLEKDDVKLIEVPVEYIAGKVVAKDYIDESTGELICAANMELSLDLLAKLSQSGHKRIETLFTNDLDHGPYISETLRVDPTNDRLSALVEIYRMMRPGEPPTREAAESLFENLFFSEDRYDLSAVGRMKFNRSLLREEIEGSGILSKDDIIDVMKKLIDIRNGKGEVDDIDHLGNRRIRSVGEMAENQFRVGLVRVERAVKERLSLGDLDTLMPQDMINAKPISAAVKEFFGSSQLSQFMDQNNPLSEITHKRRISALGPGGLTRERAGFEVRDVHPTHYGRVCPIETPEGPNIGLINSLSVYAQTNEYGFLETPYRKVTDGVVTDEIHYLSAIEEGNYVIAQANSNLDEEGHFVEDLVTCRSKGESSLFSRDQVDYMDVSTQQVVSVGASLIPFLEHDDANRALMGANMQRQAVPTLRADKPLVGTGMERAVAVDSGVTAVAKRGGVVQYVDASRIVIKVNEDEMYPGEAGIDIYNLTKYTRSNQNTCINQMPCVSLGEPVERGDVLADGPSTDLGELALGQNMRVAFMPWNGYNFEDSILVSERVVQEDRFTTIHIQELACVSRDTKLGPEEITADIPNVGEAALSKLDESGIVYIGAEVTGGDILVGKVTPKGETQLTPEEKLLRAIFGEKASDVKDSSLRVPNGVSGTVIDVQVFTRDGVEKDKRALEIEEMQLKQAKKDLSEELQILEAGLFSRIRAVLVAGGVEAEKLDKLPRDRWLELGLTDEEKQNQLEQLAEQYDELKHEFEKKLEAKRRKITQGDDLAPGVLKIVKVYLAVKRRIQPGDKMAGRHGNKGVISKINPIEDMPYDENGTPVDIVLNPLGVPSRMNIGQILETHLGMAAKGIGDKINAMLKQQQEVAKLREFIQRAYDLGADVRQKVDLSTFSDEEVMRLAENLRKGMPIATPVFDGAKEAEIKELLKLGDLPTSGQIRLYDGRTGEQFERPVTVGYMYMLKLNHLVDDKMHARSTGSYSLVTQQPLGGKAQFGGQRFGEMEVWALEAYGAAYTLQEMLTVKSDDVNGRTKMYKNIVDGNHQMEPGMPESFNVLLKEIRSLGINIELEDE
Cdc25B inh = human M-phase inducer phosphatase 2 inhibition; inhibition, %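 (compounds tested at 10 µM final in the well)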; P30305; actives 0.1% (n = 65,000); recombinant Cdc25B, OMFP fluorescence Ex485/Em525; AID 368; in the data active = inhibition above about 50%
Ecoli tolC = blocks growth of E. coli BW25113 tolC mutant; growth inhibition, % at 10 µM (by protocol); AID 573; OD615; actives 2.2% (n = 65,000);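 active = growth inhibition at or above a cutoff equal to the mean over every tested compound plus 3 SD, cut at about 60% in these data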;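 also: growth measured after 20 h incubation at 37 °C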
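Test system: E. coli BW25113 ΔtolC::kan bacteria | Medium: Kanamycin-containing LB broth (50 µg/mL) | Dosing: One dose of 10 µM final | Times: 20 h incubation with compound, 37 °C | Detection: Optical density read at 615 nm | Read-out basis: Percent growth inhibition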
* marks the source's active call; other numbers are inactive results; i = inactive; . = no result shown. A selection: hits, their analogues and other compounds. The true share with any hit is near 2.9%.

SMILES	BAP1 block	Hsp90 inh	DUSP1 inh	Ec RNAP inh	Cdc25B inh	Ecoli tolC
COc1ccc(CN2CC(C(=O)NCCCN3CCOCC3)CC2=O)cc1 (stereo not drawn)	i	-0.5	21.6	6.5	65.1*	-26.0
CC(=O)Nc1cccc(NC(=O)CSc2ncc(-c3ccc(Cl)cc3)n2Cc2ccco2)c1	i	1.6	38.0	5.2	-6.5	94.2*
c1ccc(SCc2nc(-c3ccncc3)no2)cc1	.	-11.9	74.1*	-4.5	4.6	-5.5
COc1ccc(CC(=O)Nc2c3c(nn2-c2cccc(C)c2)CSC3)cc1	i	.	.	.	.	.
Cc1ccc(NC(=O)COC(=O)c2ccc3c(c2)NC(=O)C2CCCN32)cc1C (stereo not drawn)	.	-6.9	54.1*	3.9	6.7	35.3
Cc1ccsc1CC1C(=O)N(C)C(=O)N(C)C1=O	i	.	.	.	.	.
CC1=C(C(=O)OCCc2ccccc2)C(c2ccc3c(c2)OCO3)NC(=O)N1 (stereo not drawn)	i	.	.	.	.	.
C=C(C)COc1ccc(-c2[nH]ncc2Oc2ccccc2OC)c(O)c1	i	-0.3	3.7	6.2	-2.6	99.7*
Cc1ccc(OCC(=O)Nc2ccc(N3CCOCC3)c(Cl)c2)cc1	i	.	.	.	.	.
COc1cccc(-c2noc(-c3cccs3)n2)c1	i	-0.3	14.0	3.1	-1.9	94.4*
CCc1cc2c(N3CCN(c4ccccc4)CC3)ncnc2s1	i	1.4	-2.9	-0.1	-23.0	93.3*
C=CCNC(=O)C1C(C=C(Cl)Cl)C1(C)C (stereo not drawn)	i	.	.	.	.	.
O=S(=O)(c1ccc(Br)cc1)N1CCSC1c1ccc(Br)cc1 (stereo not drawn)	i	.	.	.	.	.
Cc1ccc(S(=O)(=O)Nc2ccc3oc(=O)sc3c2)c(C)c1	i	55.9*	-14.3	0.7	14.2	26.4
CCCOc1ccc2oc(=O)c3c(c2c1)CCCN3C(=O)CN1CCc2ccccc2C1	i	-0.6	28.3	7.1	-10.8	76.7*
O=c1c2cccc3c2c(nn1CN1CCOCC1)-c1ccccc1-3	i	0.3	10.6	1.6	-3.8	79.8*
CC(=O)Oc1cccc2c1C(=O)c1c(OC(C)=O)cc(C(=O)O)cc1C2=O	i	101.8*	-4.7	12.8	-18.7	9.2
CC1=CC(C)(C)N2C(=O)C3(SCC(=O)N3c3ccc(O)cc3)c3cc(C)cc1c32 (stereo not drawn)	i	-1.2	11.8	7.3	0.6	87.0*
OC1(c2cccc(C(F)(F)F)c2)CCN(c2ncnc3c2[nH]c2ccc(F)cc23)CC1	i	-4.8	30.4	1.1	4.1	100.0*
O=c1[nH]cnc2[nH]ncc12	i	0.4	74.5*	.	-2.7	-8.5
NC(=O)CSc1nc2ccccc2s1	i	.	.	.	.	.
CCCOc1ccc(C2C(C(=O)OC)=C(C)N(C)C(C)=C2C(=O)OC)cc1	i	.	.	.	.	.
O=C(c1cc(=O)c2ccccc2o1)N1CCc2ccccc2C1	i	.	.	.	.	.
COC(=O)C1=C(C)N(C)C(=S)NC1c1ccc(OC)cc1 (stereo not drawn)	i	.	.	.	.	.
Cc1ccc(C(=O)Cn2nnc3ccccc32)cc1	i	.	.	.	.	.
SMILES	BAP1 block	Hsp90 inh	DUSP1 inh	Ec RNAP inh	Cdc25B inh	Ecoli tolC
O=C(c1cc2ccccc2o1)N1CCN(c2ccc(Cl)cc2[N+](=O)[O-])CC1	i	.	.	.	.	.
Cc1ccc(C)c(C(=O)CSc2n[nH]c(-c3ccncc3)n2)c1	i	-0.3	6.2	1.8	-2.8	99.2*
COc1ccc(Cn2c(=O)sc3ccccc32)cc1	i	-0.1	-4.2	2.1	-13.1	60.9*
Brc1cc(Br)c2ncnc(N3CCCCC3)c2c1	.	.	11.7	1.1	-12.9	100.0*
CC1CC(C)CN(c2ncnc3c2cnn3Cc2ccc(Cl)cc2)C1 (stereo not drawn)	i	-0.9	9.5	5.2	-15.4	80.9*
CC(=O)Nc1[nH]c(O)c2ccccc12	i	.	.	.	.	.
CC(C)n1c(C(=O)OCC(=O)NCc2ccc3c(c2)OCO3)cc2occc21	i	3.6	3.2	0.5	-7.0	63.8*
O=C(NCCCn1ccnc1)c1noc2c1CCCC2	i	-2.8	-6.7	3.2	-7.1	-12.8
O=C(OCCCN1CCCCC1)c1ccc(O)cc1	i	-10.9	-31.8	11.4	57.3*	-10.6

Screens from PubChem.
